Screening data (PubChem)
Only some compounds are listed: those with a hit (about 4.4% of all), similar ones and a draw of the others.
EBI2 antag = blocks human EBI2 receptor beta-arrestin signaling; EBI2 beta-arrestin recruitment, luminescence, 7a,25-OHC stimulated; inhibition, % at 5 µM; 360,000 tested, 0.81% active; AID 651636; in the data active = inhibition above about 38%;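 also: enzyme fragment complementation signal reports receptor beta-arrestin coupling in cells; 0% = agonist plus DMSO wells and 100% = wells without agonist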
Target sequence (P32249 whole entry, looked up, the tested form may be a part): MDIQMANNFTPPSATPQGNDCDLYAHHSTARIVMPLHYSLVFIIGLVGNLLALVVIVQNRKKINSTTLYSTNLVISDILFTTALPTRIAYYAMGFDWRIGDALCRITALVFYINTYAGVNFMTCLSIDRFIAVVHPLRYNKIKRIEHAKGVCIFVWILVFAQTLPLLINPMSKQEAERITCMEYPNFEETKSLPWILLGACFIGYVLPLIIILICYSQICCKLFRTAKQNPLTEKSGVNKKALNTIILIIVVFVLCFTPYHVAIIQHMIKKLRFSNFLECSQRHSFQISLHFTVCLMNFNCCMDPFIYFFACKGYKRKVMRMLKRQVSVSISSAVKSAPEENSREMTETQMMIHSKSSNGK
GRIN3A LBD mod = modulators (binders) of human NR3A ligand-binding domain; Tm shift relative to glycine control, % at 25 µM; NR3A LBD differential scanning fluorimetry, Tm shift; 0% = protein alone, 100% = glycine-bound protein; AID 1259313; 340,000 tested, 2.5% active;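 active = melting temperature shift of at least 10% of the positive control shift, at one fixed dose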
SENP1 FRET inh = SENP1 (human) catalytic domain inhibition; recombinant SENP1 catalytic domain, CyPet-SUMO1-YPet FRET cleavage; inhibition, % at 10 µM; AID 624204; 360,000 tested, 0.21% active;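 active = inhibition at least 30% at 10 µM, raw YFP signal under a set limit, fluorescence ratio 0.5 to 1.5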;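 also: 0% = enzyme with DMSO and 100% = no enzyme wells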
Target sequence (Q9P0U3 419-644 limits assumed): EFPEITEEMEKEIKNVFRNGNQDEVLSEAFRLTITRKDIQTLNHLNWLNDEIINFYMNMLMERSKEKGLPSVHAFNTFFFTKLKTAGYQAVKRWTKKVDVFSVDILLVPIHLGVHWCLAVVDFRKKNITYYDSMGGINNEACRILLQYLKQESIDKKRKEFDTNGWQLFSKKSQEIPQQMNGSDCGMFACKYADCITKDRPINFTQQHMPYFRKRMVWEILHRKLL
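System: Recombinant human SENP1 catalytic domain, His6-tagged | Incubation: Enzyme reaction for 50 min at room temperature, dark | Medium: Tris pH 8 with BME, BSA, NP40 and catalase | Also added: 25 nM SUMO1 FRET substrate | Compound: 10 µM single point, 0.5% DMSO | Measured by: FRET fluorescence in CFP and YFP emission channels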
MPTP inh = blocks calcium-induced mitochondrial swelling; inhibition, % at 10 µM; 360,000 tested, 1.4% active; AID 602449; isolated mouse mitochondria, Ca2+ swelling absorbance, 30 min;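 active = inhibition of 50% or more, scaled per plate between neutral and stimulator controls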;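 also: 0% = DMSO wells given calcium and 100% = 1 mM EGTA wells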
Rh123 counter = Rhodamine 123 counter-screen of mitochondrial pore hits; AID 624504; 5,000 tested, 78% active; inhibition, % at 10 µM; shares compounds with MPTP inh; isolated mitochondria, membrane potential, Rhodamine 123 fluorescence; in the data active = inhibition above about 22%;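 also: 0% = DMSO vehicle and 100% = positive control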
MPTP abs DR = dose response confirmation of mitochondrial permeability transition pore inhibitors; 780 tested, 58% active; IC50, µM; shares compounds with MPTP inh; isolated mitochondria swelling, absorbance; in the data active = IC50 below about 20 µM
MPTP cs DR = counter-screen for mitochondrial permeability transition pore inhibitors, dose response; shares compounds with MPTP inh; isolated mitochondria counterscreen, fluorescence read-out; IC50, µM; 780 tested, 49% active; AID 651564; in the data active = IC50 below about 80 µM
* hit, by the source's call.

What do the screens show for `CCCCOc1ccc(CSCCN=C(N)N)cc1`?
EBI2 antag: 2; GRIN3A LBD mod: -1; SENP1 FRET inh: 0; MPTP inh: 72*; Rh123 counter: 6; MPTP abs DR: 4.3*; MPTP cs DR: 24*

How did Cc1c(CCOC(=O)c2ccc(Cl)cc2Cl)sc[n+]1CC(=O)c1ccc(Br)cc1 do in these assays?
EBI2 antag: 10; GRIN3A LBD mod: -5; SENP1 FRET inh: 1; MPTP inh: -1

What do the screens show for `O=C(NCCc1ccccc1)c1ccc(-n2cnnn2)cc1`?
EBI2 antag: 4; GRIN3A LBD mod: -1; SENP1 FRET inh: 1; MPTP inh: 0

How did Cc1ccc(S(=O)(=O)N2CCOCC2)cc1NC(=O)Nc1ccc([N+](=O)[O-])cc1 do in these assays?
EBI2 antag: 7; GRIN3A LBD mod: -3; SENP1 FRET inh: 0; MPTP inh: 100*; Rh123 counter: 99*

How did CCOC(=O)C1CCN(C(=O)/C=C/c2ccccc2OC)CC1 do in these assays?
EBI2 antag: 22; GRIN3A LBD mod: 1; SENP1 FRET inh: 5; MPTP inh: 0

Results for CCOc1ccc(-c2[nH]ncc2Oc2cccc(OC)c2)c(O)c1 ?
EBI2 antag: 13; GRIN3A LBD mod: 6; SENP1 FRET inh: -1; MPTP inh: 4

What do the screens show for `N#Cc1cnc2sc3ccccc3n2c1=N`?
EBI2 antag: 3; GRIN3A LBD mod: -3; SENP1 FRET inh: -25; MPTP inh: 72*; Rh123 counter: 81*

What do the screens show for `O=C(Nc1ccncc1)Nc1cccc(Cl)c1`?
EBI2 antag: 2; GRIN3A LBD mod: 14*; SENP1 FRET inh: 2; MPTP inh: 57*; Rh123 counter: 95*

How did Cn1nc(C(=O)Nc2ccc(Cl)cc2)cc1C(=O)Nc1ccc(Cl)cc1 do in these assays?
EBI2 antag: 2; GRIN3A LBD mod: -13; SENP1 FRET inh: 1; MPTP inh: 0

Results for O=C(Nc1ccccc1)Nc1ncc([N+](=O)[O-])s1 ?
EBI2 antag: -5; GRIN3A LBD mod: 8; SENP1 FRET inh: -13; MPTP inh: 88*; Rh123 counter: 82*

How did COc1ccc2ccccc2c1/C=N\NC(=O)c1ccc(C)s1 do in these assays?
EBI2 antag: 15; GRIN3A LBD mod: -10; SENP1 FRET inh: -1; MPTP inh: -1

Results for Cc1cc(Cl)ccc1OCC(=O)Nc1ccncc1 ?
EBI2 antag: -12; GRIN3A LBD mod: -3; SENP1 FRET inh: 1; MPTP inh: 80*; Rh123 counter: 79*

Results for O=[N+]([O-])c1cc2c(c([N+](=O)[O-])c1)Nc1ccccc1O2 ?
EBI2 antag: -25; SENP1 FRET inh: 19; MPTP inh: 55*; Rh123 counter: 61*

What do the screens show for `Cc1ccc(S(=O)(=O)NCc2ccccc2)cc1C(=O)N(C)CC(=O)Nc1ccccc1Br`?
EBI2 antag: -4; GRIN3A LBD mod: -1; SENP1 FRET inh: 3; MPTP inh: -2

Results for O=C(NNc1ccccc1Br)C(=O)n1ccc2ccccc21 ?
EBI2 antag: 1; GRIN3A LBD mod: -4; SENP1 FRET inh: 0; MPTP inh: 57*; Rh123 counter: 57*

Results for COc1ccc(CNc2nc3ccccc3n2CCN2CCCCC2)cc1 ?
EBI2 antag: 16; GRIN3A LBD mod: -1; SENP1 FRET inh: 0; MPTP inh: -1

What do the screens show for `O=C(NNC(=O)c1cccc(O)c1)Nc1ccc([N+](=O)[O-])cc1`?
EBI2 antag: -3; GRIN3A LBD mod: 0; SENP1 FRET inh: 1; MPTP inh: 56*; Rh123 counter: 36*

What do the screens show for `COc1ccc(S(=O)(=O)N2CCOCC2)cc1C(=O)Nc1ccc2c(c1)OCO2`?
EBI2 antag: 2; GRIN3A LBD mod: 2; SENP1 FRET inh: 1; MPTP inh: 0

Results for Cc1sc(NC(=S)NC(=O)c2ccccc2)c(C#N)c1C ?
EBI2 antag: 9; GRIN3A LBD mod: -2; SENP1 FRET inh: 1; MPTP inh: 70*; Rh123 counter: 84*

Results for CCCCc1ccc(C2C3=C(CC(C)(C)CC3=O)NC3=C2C(=O)c2ccccc23)cc1 (centres undefined) ?
EBI2 antag: 2; GRIN3A LBD mod: 4; SENP1 FRET inh: 3; MPTP inh: 71*; Rh123 counter: 53*

How did COc1ccc(/C=C/C(=O)NC(=S)N2CCN(C)CC2)cc1 do in these assays?
EBI2 antag: 4; GRIN3A LBD mod: 0; SENP1 FRET inh: 7; MPTP inh: 0

How did CCCN(Cc1ccccc1)C(=S)Nc1cccc(C(F)(F)F)c1 do in these assays?
EBI2 antag: 7; GRIN3A LBD mod: -3; SENP1 FRET inh: -10; MPTP inh: 60*; Rh123 counter: 63*

How did c1cnn(Cc2cnc(N3CCOCC3)s2)c1 do in these assays?
EBI2 antag: 1; GRIN3A LBD mod: 1; SENP1 FRET inh: 0; MPTP inh: 1

What do the screens show for `COc1ccnc2c1c(=O)n(Cc1ccc(Cl)cc1)c(=O)n2C`?
EBI2 antag: -8; GRIN3A LBD mod: 0; SENP1 FRET inh: -5; MPTP inh: 0

What do the screens show for `Cc1cc(Cl)ccc1OCC(=O)NCc1ccncc1`?
EBI2 antag: -7; GRIN3A LBD mod: -1; SENP1 FRET inh: -1; MPTP inh: 1

What do the screens show for `Cc1cccc(NC(=O)NCc2cccnc2)c1C`?
EBI2 antag: -3; GRIN3A LBD mod: 1; SENP1 FRET inh: 0; MPTP inh: 0

How did N#C/C(=C\c1ccc(Sc2ccccc2)o1)c1nc2ccccc2[nH]1 do in these assays?
EBI2 antag: 16; GRIN3A LBD mod: 9; SENP1 FRET inh: -30; MPTP inh: 94*; Rh123 counter: 68*

How did Cc1cc(O)c(-c2ccno2)cc1Cl do in these assays?
EBI2 antag: 2; GRIN3A LBD mod: -1; SENP1 FRET inh: 0; MPTP inh: 82*; Rh123 counter: 88*
